Measured values reported in ChEMBL document CHEMBL4229550, “An antimycobacterial pleuromutilin analogue effective against dormant bacilli” (Bioorg Med Chem, 2018).
≈ marks a conversion by molar mass, not a printed value.

Assays:
[1] = system: Mycobacterium tuberculosis; assay: Antibacterial activity against non-replicating Mycobacterium tuberculosis H37Rv harboring pFCA-luxAB preincubated for 10 days under anaerobic condition followed by incubation under ambient gaseous condition for 28 hrs by LORA; type: functional
How it was run: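 Mtb H37Rv is electroporated with pFCA-luxAB and diluted in 7H12 broth to A570 0.03–0.05 (3,000–7,000 RLU per 100 µL). Cells are added to two-fold serial dilutions and held anaerobic (O2 <0.16%; 10% H2, 5% CO2, 85% N2) for 10 days. A 28 h recovery in 5% CO2 air follows, then luminescence is read.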

[2] = system: Mycobacterium tuberculosis; assay: Selectivity ratio of MIC for antibacterial activity against non-replicating Mycobacterium tuberculosis H37Rv harboring pFCA-luxAB to MIC100 for antibacterial activity against replicating Mycobacterium tuberculosis H37Rv; type: functional

Row | SMILES | MIC [1] [µg/mL] | selectivity ratio [2]
1 | C=C[C@]1(C)C[C@@H](OC(=O)CSC(C)(C)CNC(=O)[C@H](N)CC(C)C)[C@]2(C)[C@H](C)CC[C@]3(CC[C@@H](O)[C@H]32)[C@@H](C)[C@@H]1O | 3.46 (≈ 5.96 µM) | 1.13
2 | C=C[C@]1(C)C[C@@H](OC(=O)CSC(C)(C)CNC(=O)[C@H](N)CC(C)C)[C@]2(C)[C@H](C)CC[C@]3(CCC(=O)[C@H]32)[C@@H](C)[C@@H]1O | 1.98 (≈ 3.42 µM) | 1.27
3 | CC[C@]1(C)C[C@@H](OC(=O)CSC(C)(C)CNC(=O)[C@H](N)CC(C)C)[C@]2(C)[C@H](C)CC[C@]3(CC[C@@H](O)[C@H]32)[C@@H](C)[C@@H]1O | 1.2 (≈ 2.06 µM) | 1.45
4 | CC[C@]1(C)C[C@@H](OC(=O)CSC(C)(C)CNC(=O)[C@H](N)CC(C)C)[C@]2(C)[C@H](C)CC[C@]3(CCC(=O)[C@H]32)[C@@H](C)[C@@H]1O | 1.04 (≈ 1.79 µM) | 1.33
5 | CC[C@@H](CO)NCCN[C@@H](CC)CO [ETHAMBUTOL] | > 100 | >128
6 | NNC(=O)c1ccncc1 [ISONIAZID] | > 100 | >2500
7 | CC(=O)NC[C@H]1CN(c2ccc(N3CCOCC3)c(F)c2)C(=O)O1 [LINEZOLID] | 0.63 (≈ 1.87 µM) | 1.05
8 | C=C[C@]1(C)C[C@@H](OC(=O)CSC(C)(C)CNC(=O)[C@H](N)C(C)C)[C@]2(C)[C@H](C)CC[C@]3(CCC(=O)[C@H]32)[C@@H](C)[C@@H]1O [VALNEMULIN] | 3.56 (≈ 6.3 µM) | 1.14
